# Results collected from several papers.
# Each line is one published result; the experiments were not run side by side.
# Sample: plasma
Structure (SMILES),system,setting,AUC(0-t) [ng·h/mL]
C#Cc1cccc(Nc2ncnc3cc(OCCOC)c(OCCOC)cc23)c1,male Sprague-Dawley rat,"oral, 12 mg/kg, single dose",9250
Cc1nc(-c2cnc(NC(C)C)n(C)c2=O)ccc1Oc1ccnc(-c2cnn(C)c2)c1,male Sprague-Dawley rat,"intravenous, 1 mg/kg",21500
O=C(Nc1cc(F)c(F)c(F)c1)c1ccc(F)c(S(=O)(=O)NCc2cccc(B(O)O)c2)c1,male Sprague-Dawley rat,"intravenous, 2 mg/kg",242
Cc1c(-c2ccccc2)cccc1N1C(=O)c2cc(CN[C@H](C(=O)O)C(C)O)c(OCc3cccc(C#N)c3)cc2C1=O (some centres unmarked),Sprague-Dawley rat,"oral, 50 mg/kg",75
CCc1cc(OC)c2nccc(N3CCc4c(cc(Cn5ccnc5)cc4-c4cn(C)nc4C(F)(F)F)C3=O)c2c1,male Sprague-Dawley rat,"intravenous, 3 mg/kg",952
COc1ccc2c(Cc3ccccc3F)c3n(c(=O)c2c1OC)CCc1cc2c(cc1-3)OCO2,rat,"oral, 5 mg/kg",3470
CNC(=O)c1c(C)oc2cc(Oc3ncnc4cc(OC)c(OC)cc34)ccc12,Sprague-Dawley rat,"oral, 1 mg/kg, single dose",6270
C[C@H](Nc1ncnc2[nH]cnc12)c1cc2cccc(Cl)c2c(=O)n1-c1ccccc1,male Wistar rat,"oral, 25 mg/kg, single dose",9340
CCc1cc(C(=O)NC)c2nccc(N3CCc4c(cc(Cn5ccnc5)cc4-c4cn(C)nc4C(F)(F)F)C3=O)c2c1,male Sprague-Dawley rat,"intravenous, 3 mg/kg",1270
C=CC(=O)N1CC2CC(n3nc(-c4ccc(C(=O)Nc5ccccn5)cc4)c4c(N)ncnc43)CC2C1 (centres unmarked),male Wistar rat,"oral, 100 mg/kg",13200
N#Cc1ccc(Nc2nc(N)cc(Oc3c(F)cc(-c4ccc(C#N)cc4)cc3F)n2)cc1,Sprague-Dawley rat,"intravenous, 1 mg/kg",302
CCc1nc(C(N)=O)c(Nc2ccc(N3CCC(N4CCN(C)CC4)CC3)c(OC)c2)nc1NC1CCOCC1,male Sprague-Dawley rat,"oral, 10 mg/kg",9290
CCOC(=O)[C@@]12C[C@@H]1[C@@H](n1ccc3c(NC)nc(C#Cc4ccc(Cl)s4)nc31)[C@H](O)[C@@H]2O,male Sprague-Dawley rat,"oral, 10 mg/kg",361
COc1nc(-c2cc(C)c(N[C@@H](C)c3cc(F)cc(F)c3)nn2)ccc1-n1cnc(C)c1,male Sprague-Dawley rat,"oral, 5 mg/kg, single dose",31900
